Source: ChEMBL document CHEMBL2146370, “Newly synthesized bis-benzimidazole derivatives exerting anti-tumor activity through induction of apoptosis and autophagy” (Bioorg Med Chem Lett, 2012)
The source made the active and inactive calls. The calls are words filed in the database; no cut-off is given here.

Key:
HeLa = test: Cytotoxicity against human HeLa cells after 72 hrs by MTT assay; type: functional, cell-based
Method in brief: (§1)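 MTT assay in HeLa, HL60 and U937 cancer lines. IC50 in µM is the mean ± SD of three independent experiments. 5-Fluorouracil and paclitaxel served as positive controls.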

U-937 = test: Cytotoxicity against human U937 cells after 72 hrs by MTT assay; type: functional, cell-based; details: U-937, 72 h; method in brief: as §1
HL-60 [1] = test: Cytotoxicity against human HL60 cells after 72 hrs by MTT assay; type: functional, cell-based; details: HL-60, 72 h; method in brief: as §1
[2] = Cytotoxicity against human PBMC cells assessed as cell viability at 5 uM after 12 hrs by MTT assay; type: cell-based; details: read-out: Activity
Method in brief: (§2)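 PBMC from three healthy adult volunteers, seeded at 5 × 10^5 cells/well in 96-well plates; cultured with various doses of test agent for 12, 24, 48 and 72 h; viability read out; n=3, mean ± SD; significance p < 0.05.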

[3] = Cytotoxicity against human PBMC cells assessed as cell viability at 5 uM after 48 hrs by MTT assay; type: cell-based; details: read-out: Activity; method in brief: as §2
[4] = Cytotoxicity against human PBMC cells assessed as cell viability at 5 uM after 24 hrs by MTT assay; type: cell-based; details: read-out: Activity; method in brief: as §2
[5] = Cytotoxicity against human PBMC cells assessed as cell viability at 5 uM after 72 hrs by MTT assay; type: cell-based; details: read-out: Activity; method in brief: as §2
HL-60 [6] = test: Induction of apoptosis in human HL60 cells assessed as retraction of cellular process at 0.5 uM after 24 hrs by phase contrast microscopy; type: functional, cell-based
Method in brief: (§3)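 HL60 cells were cultured with 0.5 µM for 24, 48 and 72 h. Morphology was compared with untreated control cells by microscopy.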

HL-60 [7] = test: Induction of autophagy in human HL60 cells assessed as increase in beclin 1 level at 0.5 umol/L by Western blot analysis; type: functional, cell-based; details: TDE = time-dependent effect
Method in brief: (§4)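 HL60 cells were treated with 0.5 µmol L-1 over a time course and analysed by Western blot for Beclin-1 and LC3-I to LC3-II conversion, with β-actin as loading control.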

HL-60 [8] = test: Induction of apoptosis in human HL60 cells assessed as decrease in apoptotic ratio at 0.5 uM after 24 hrs by MDC staining-based fluorescence analysis in presence of 3-MA; type: functional, cell-based
Method in brief: (§5)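 HL60 cells were treated 24 h with 0.5 µM, with or without 1 mM 3-MA added beforehand. MDC-positive (autophagic) ratio and apoptotic ratio were measured by flow cytometry. Mean ± SD, n = 3.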

HL-60 [9] = test: Induction of autophagy in human HL60 cells at 0.5 umol/L after 48 hrs by MDC staining based flow cytometry (reference value: 2.27 +/- 0.43 %); type: functional
Method in brief: (§6)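 HL60 cells were treated with 0.5 µmol L-1 for 0, 24, 48 or 72 h, stained with MDC, and fluorescence intensity was analysed by flow cytometry.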

HL-60 [10] = test: Induction of apoptosis in human HL60 cells assessed as membrane blebbing at 0.5 uM after 48 hrs by phase contrast microscopy; type: functional, cell-based; method in brief: as §3
HL-60 [11] = test: Induction of autophagy in human HL60 cells assessed as increase in LC3-II level at 0.5 umol/L by Western blot analysis; type: functional, cell-based; details: TDE = time-dependent effect; method in brief: as §4
HL-60 [12] = test: Induction of apoptosis in human HL60 cells assessed as round cell with shrunken nuclei at 0.5 uM after 48 hrs by phase contrast microscopy; type: functional, cell-based; method in brief: as §3
HL-60 [13] = test: Cell cycle arrest in human HL60 cells assessed as accumulation at sub-G1 phase after 24 hrs by PI-based flow cytometry analysis ( Rvb = 1.73 +/-0.08 %); type: functional
Method in brief: (§7)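 HL60 cells exposed to 0.5 µM for 24, 48 and 72 h alongside untreated controls. Apoptosis was quantified by flow cytometry as the subG1 fraction.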

HL-60 [14] = test: Induction of autophagy in human HL60 cells at 0.5 umol/L after 24 hrs by MDC staining based flow cytometry (reference value: 2.27 +/- 0.43 %); type: functional; method in brief: as §6
HL-60 [15] = test: Cell cycle arrest in human HL60 cells assessed as accumulation at sub-G1 phase after 72 hrs by PI-based flow cytometry analysis ( Rvb = 1.73 +/-0.08 %); type: functional; method in brief: as §7
HL-60 [16] = test: Induction of autophagy in human HL60 cells assessed as formation of autophagic vacuoles at 0.5 umol/L by MDC staining-based flow cytometry; type: functional, cell-based; details: TDE = time-dependent effect
Method in brief: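 Autophagic vacuoles were labelled with monodansylcadaverine and viewed by fluorescence microscopy. MDC fluorescence intensity was quantified by flow cytometry after 0.5 µmol L-1 treatment.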

HL-60 [17] = test: Induction of apoptosis in human HL60 cells assessed as non-adherent dead cell at 0.5 uM after 48 hrs by phase contrast microscopy; type: functional, cell-based; method in brief: as §3
HL-60 [18] = test: Cell cycle arrest in human HL60 cells assessed as accumulation at sub-G1 phase after 48 hrs by PI-based flow cytometry analysis ( Rvb = 1.73 +/-0.08 %); type: functional; method in brief: as §7
HL-60 [19] = test: Cell cycle arrest in human HL60 cells assessed as accumulation at sub-G1 phase by PI-based flow cytometry analysis; type: functional; details: TDE = time-dependent effect; method in brief: as §7
PBMC = test: Cytotoxicity against human PBMC cells assessed as cell viability at 160 uM after 24 to 72 hrs by MTT assay; type: cell-based
Method in brief: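 PBMC were taken from three healthy adult volunteers and seeded at 5 × 10^5 cells/well. They were cultured 12, 24, 48 and 72 h across a range of concentrations up to 160 µM, with 5-FU for comparison. Viability is mean ± SD, n=3, compared by p < 0.05.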

HL-60 [20] = test: Induction of apoptosis in human HL60 cells assessed as chromatin condensation by acridine orange staining-based fluorescence microscopy; type: functional, cell-based
Method in brief: (§8)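 HL60 cells were stained with acridine orange and examined under a fluorescence microscope for chromatin condensation and nuclear fragmentation, with control-medium cells as reference.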

HL-60 [21] = test: Induction of apoptosis in human HL60 cells assessed as fragmentation of nuclei into apoptotic bodies at 0.5 uM after 48 hrs by phase contrast microscopy; type: functional, cell-based; method in brief: as §3
HL-60 [22] = test: Induction of apoptosis in human HL60 cells assessed as nuclear fragmentation by acridine orange staining-based fluorescence microscopy; type: functional, cell-based; method in brief: as §8
HL-60 [23] = test: Induction of apoptosis in human HL60 cells assessed as round in cell shape at 0.5 uM after 24 hrs by phase contrast microscopy; type: functional, cell-based; method in brief: as §3
HL-60 [24] = test: Induction of apoptosis in human HL60 cells assessed as decrease in number of MDC-positive cells at 0.5 uM after 24 hrs by MDC staining-based fluorescence analysis in presence of 3-MA; type: functional, cell-based; method in brief: as §5
HL-60 [25] = test: Induction of autophagy in human HL60 cells at 0.5 umol/L after 72 hrs by MDC staining based flow cytometry (reference value: 2.27 +/- 0.43 %); type: functional; method in brief: as §6

## Brc1ccc(-c2nc3cc(Oc4ccc5[nH]c(-c6ccc(Br)cc6)nc5c4)ccc3[nH]2)cc1
HeLa
  IC50: 20.4 µM
U-937
  IC50: 21.7 µM
HL-60 [1]
  IC50: 17.2 µM

## c1ccc(-c2nc3cc(Oc4ccc5[nH]c(-c6ccccc6)nc5c4)ccc3[nH]2)cc1
HeLa
  IC50: 18.4 µM
U-937
  IC50: 17.1 µM
HL-60 [1]
  IC50: 16.5 µM

## O=c1[nH]cc(F)c(=O)[nH]1 [FLUOROURACIL]
[2]
  viability at 12 h, 5 µM: 98%
HeLa
  IC50: 0.28 µM
U-937
  IC50: 1.07 µM
[3]
  viability at 48 h, 5 µM: 87%
HL-60 [1]
  IC50: 0.06 µM
[4]
  viability at 24 h, 5 µM: 94%
[5]
  viability at 72 h, 5 µM: 76%

## COc1cc(-c2nc3cc(Oc4ccc5[nH]c(-c6ccc(O)c(OC)c6)nc5c4)ccc3[nH]2)ccc1O
HeLa
  IC50: 10.6 µM
U-937
  IC50: 5.6 µM
HL-60 [1]
  IC50: 8.17 µM

## CC(=O)O[C@H]1C(=O)[C@@]2(C)[C@H]([C@H](OC(=O)c3ccccc3)[C@]3(O)C[C@H](OC(=O)[C@H](O)[C@@H](NC(=O)c4ccccc4)c4ccccc4)C(C)=C1C3(C)C)[C@]1(OC(C)=O)CO[C@@H]1C[C@@H]2O [PACLITAXEL]
U-937
  IC50: 0.00337 µM
HL-60 [1]
  IC50: 0.00282 µM

## Clc1ccc(-c2nc3cc(Oc4ccc5[nH]c(-c6ccc(Cl)cc6Cl)nc5c4)ccc3[nH]2)c(Cl)c1
HeLa
  IC50: 17.2 µM
U-937
  IC50: 20.5 µM
HL-60 [1]
  IC50: 15.8 µM

## CN1CCN(c2ccc3[nH]c(-c4ccc5[nH]c(-c6ccc(O)cc6)nc5c4)nc3c2)CC1 [HOECHST 33258]
HeLa
  IC50: 51.3 µM
U-937
  IC50: 15.4 µM
HL-60 [1]
  IC50: 32.4 µM

## COc1cc(-c2nc3cc(Oc4ccc5[nH]c(-c6cc(OC)c(OC)c(OC)c6)nc5c4)ccc3[nH]2)cc(OC)c1OC
HeLa
  IC50: 9.37 µM
U-937
  IC50: 6.92 µM
HL-60 [1]
  IC50: 7.56 µM

## COc1ccc(-c2nc3cc(Oc4ccc5[nH]c(-c6ccc(OC)cc6)nc5c4)ccc3[nH]2)cc1
HL-60 [6]
  Activity: Active
HL-60 [7]
  Activity: tde
HL-60 [8]
  Activity: Active
HL-60 [9]
  Activity: 47.27%
HL-60 [10]
  Activity: Active
HL-60 [11]
  Activity: tde
HL-60 [12]
  Activity: Active
HL-60 [13]
  Activity: 13.8%
HL-60 [14]
  Activity: 9.79%
[2]
  viability at 12 h, 5 µM: 98%
HL-60 [15]
  Activity: 89.61%
HeLa
  IC50: 4.96 µM
HL-60 [16]
  Activity: tde
HL-60 [17]
  Activity: Active
HL-60 [18]
  Activity: 63.02%
U-937
  IC50: 0.58 µM
HL-60 [19]
  Activity: tde
PBMC
  Activity: Non-toxic
[3]
  viability at 48 h, 5 µM: 88%
HL-60 [20]
  Activity: Active
HL-60 [21]
  Activity: Active
HL-60 [22]
  Activity: Active
HL-60 [1]
  IC50: 0.56 µM
HL-60 [23]
  Activity: Active
[4]
  viability at 24 h, 5 µM: 96%
[5]
  viability at 72 h, 5 µM: 79%
HL-60 [24]
  Activity: Active
HL-60 [25]
  Activity: 89.65%

## COc1cc(OC)cc(-c2nc3cc(Oc4ccc5[nH]c(-c6cc(OC)cc(OC)c6)nc5c4)ccc3[nH]2)c1
HeLa
  IC50: 8.59 µM
U-937
  IC50: 7.09 µM
HL-60 [1]
  IC50: 6.35 µM

## Fc1ccc(-c2nc3cc(Oc4ccc5[nH]c(-c6ccc(F)cc6)nc5c4)ccc3[nH]2)cc1
HeLa
  IC50: 22.8 µM
U-937
  IC50: 22.6 µM
HL-60 [1]
  IC50: 23.2 µM
